In ChEMBL document CHEMBL1944515 (J Med Chem, 2012):
pIC50: −log10 of the molar value. Activity calls are given as the source filed them. The rule behind the calls is not given here.

Experiments:
HeLa [1] = assay: Cytotoxicity against human HeLa cells after 72 hrs by MTT assay; assay type: functional, cell-based
A549 [2] = assay: Cytotoxicity against human A549 cells after 72 hrs by MTT assay; assay type: functional, cell-based; details: A549, 72 h
HL-60 = assay: Cytotoxicity against human HL60 cells after 72 hrs by MTT assay; assay type: functional, cell-based; details: HL-60, 72 h
Jurkat = assay: Cytotoxicity against human Jurkat cells after 72 hrs by MTT assay; assay type: functional, cell-based
Outline: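 8 × 10^3 cells/well were preincubated 18 h at 37 °C, 5% CO2, then given graded concentrations for 72 h, with final DMSO not above 0.25%. Viability was read by MTT. […] Mean ± SE from at least three experiments.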

MCF7 = assay: Cytotoxicity against human MCF7 cells after 72 hrs by MTT assay; assay type: functional, cell-based; details: MCF7, 72 h
HT-29 = assay: Cytotoxicity against human HT-29 cells after 72 hrs by MTT assay; assay type: functional, cell-based; details: HT-29, 72 h
[3] = Inhibition of bovine tubulin polymerisation after 20 mins by turbidimetric analysis; parameters: species or system Bos taurus
Outline: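 Bovine brain tubulin at 10 μM was preincubated with varying compound concentrations in glutamate buffer at 30 °C, cooled to 0 °C, and 0.4 mM GTP added. Samples were warmed to 30 °C and assembly followed by turbidity at 350 nm.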

Bos taurus = organism: Bos taurus; assay: Displacement of [3H]colchicine from bovine tubulin at 5 uM by DEAE-cellulose filter method
Outline: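 Inhibition of [3H]colchicine binding was measured in mixtures of 1 μM tubulin, 5 μM [3H]colchicine and 5 μM test compound. Results are percent inhibition of binding.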

LoVo [4] = assay: Cytotoxicity against human LoVo cells after 72 hrs by MTT assay; assay type: functional, cell-based
Outline: (§1)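 Cells seeded at 8 × 10^3 per well and left 18 h at 37 °C, 5% CO2, then given fresh medium with compound at a range of concentrations for 72 h; DMSO at most 0.25% final. Viability read by MTT relative to 0.25% DMSO-treated cells. […] LoVoDoxo kept in Ham's F12 with 0.1 μg/mL doxorubicin; A549-T12 kept in DMEM with 12 nM paclitaxel.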

LoVo [5] = assay: Cytotoxicity against human doxorubicin-resistant LoVo cells after 72 hrs by MTT assay; assay type: functional, cell-based; outline: as §1
LoVo [6] = assay: Resistance ratio of IC50 for human doxorubicin-resistant LoVo cells to human LoVo cells; assay type: functional
CCRF-CEM [7] = assay: Cytotoxicity against human CEM cells after 72 hrs by MTT assay; assay type: functional, cell-based; outline: as §1
[8] = Cytotoxicity against human CEM/VBL100 cells after 72 hrs by MTT assay; assay type: functional, cell-based; details: CEM/VBL100, 72 h; outline: as §1
CCRF-CEM [9] = assay: Resistance ratio of IC50 for human CEM/VBL100 cells to IC50 for human CEM cells; assay type: functional
[10] = Cytotoxicity against human A549-T12 cells after 72 hrs by MTT assay; assay type: functional, cell-based; details: A549, 72 h; outline: as §1
A549 [11] = assay: Resistance ratio of IC50 for human A549-T12 cells to IC50 for human A549 cells; assay type: functional
HeLa [12] = assay: Induction of cell cycle arrest in human HeLa cells assessed as increase in G2/M phase cells after 24 hrs by flow cytometry; assay type: functional, cell-based
Outline: (§2)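 5 × 10^5 exponentially growing HeLa cells were treated with 15–250 nM for 24 h, fixed in ice-cold 70% ethanol, then treated with lysis buffer containing RNase A and 0.1% Triton X-100. PI staining of DNA content, read by flow cytometry. Mean ± SEM of three independent experiments.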

HeLa [13] = assay: Induction of cell cycle arrest in human HeLa cells assessed as increase in G2/M phase cells at 30 nM after 24 hrs by flow cytometry; assay type: functional, cell-based; outline: as §2
HeLa [14] = assay: Induction of cell cycle arrest in human HeLa cells assessed as G2/M phase cells at 60 nM after 24 hrs by flow cytometry; assay type: functional
Outline: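 Exponentially growing HeLa cells (5 × 10^5) were treated 24 h at 15–250 nM. Cells were fixed in ice-cold 70% ethanol, lysed with RNase A/0.1% Triton X-100 buffer and stained with propidium iodide. DNA content was measured by flow cytometry to score G2/M fraction. Mean ± SEM of three independent experiments.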

HeLa [15] = assay: Induction of cell cycle arrest in human HeLa cells assessed as decrease in G1 phase cells at 15 to 250 nM after 24 hrs by flow cytometry; assay type: functional, cell-based; outline: as §2
HeLa [16] = assay: Induction of cell cycle arrest in human HeLa cells assessed as decrease in S phase cells at 15 to 250 nM after 24 hrs by flow cytometry; assay type: functional, cell-based; outline: as §2
HeLa [17] = assay: Induction of apoptosis in human HeLa cells assessed as increase in annexin-V positive apoptotic cells after 24 to 48 hrs by FITC conjugated annexin-V/PI staining-based flow cytometry; assay type: functional, cell-based
Outline: (§3)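 Flow cytometry of HeLa cells after 24 or 48 h exposure, double-stained with annexin-V-FITC and propidium iodide. Excitation at 488 nm, emission at 525 nm (FITC) and 585 nm (PI). Quadrants scored as live, early apoptotic, late apoptotic or necrotic cells.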

HeLa [18] = assay: Induction of apoptosis in human HeLa cells assessed as increase in annexin-V positive apoptotic cells at 50 to 100 nM by FITC conjugated annexin-V/PI staining-based flow cytometry; assay type: functional, cell-based; details: TDE = time-dependent effect; outline: as §3
HeLa [19] = assay: Induction of mitochondrial depolarization in human HeLa cells after 24 to 48 hrs by JC1-based fluorescent staining; assay type: functional, cell-based
Outline: (§4)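 Mitochondrial membrane potential in HeLa cells after 24 or 48 h incubation, measured with the JC-1 dye by flow cytometry. Aggregates read as red (590 nm) and monomers as 530 nm; output is the percentage of depolarized cells. Mean ± SEM of three independent experiments.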

HeLa [20] = assay: Induction of mitochondrial depolarization in human HeLa cells at 50 to 100 nM by JC1-based fluorescent staining; assay type: functional, cell-based; details: TDE = time-dependent effect; outline: as §4
HeLa [21] = assay: Induction of ROS production in human HeLa cells at 50 to 100 nM after 24 to 48 hrs by HE staining-based flow cytometry; assay type: functional, cell-based
Outline: (§5)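 HeLa cells were exposed for 24 or 48 h, then stained with hydroethidine or H2-DCFDA for ROS and read by flow cytometry. DMSO ≤0.25%. Mean ± SEM of three independent experiments.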

HeLa [22] = assay: Induction of ROS production in human HeLa cells at 50 to 100 nM after 24 to 48 hrs by H2-DCFDA staining-based flow cytometry; assay type: functional, cell-based; outline: as §5

Row | SMILES | pIC50 (HeLa [1]) | pIC50 (A549 [2]) | pIC50 (HL-60) | pIC50 (Jurkat) | pIC50 (MCF7) | pIC50 (HT-29) | pIC50 [3] | inhibition (Bos taurus) | also measured
1 | COc1ccc(-c2nnnn2-c2cc(OC)c(OC)c(OC)c2)cc1Cl | 8.64 | 6.40 | 8.44 | 8.00 | 7.60 | 7.44 | 5.46 | 50% | –
2 | CCOc1ccc(-c2ncnn2-c2cc(OC)c(OC)c(OC)c2)cc1 | – | – | – | – | – | – | 6.12 | 86% | –
3 | COc1cc(-n2nnnc2-c2ccc(C(C)=O)cc2)cc(OC)c1OC | 6.19 | < 5.00 | 6.22 | 6.49 | < 5.00 | 5.22 | – | – | –
4 | COc1cc(-n2nnnc2-c2ccccc2)cc(OC)c1OC | 5.39 | < 5.00 | 6.04 | 8.42 | < 5.00 | < 5.00 | – | – | –
5 | CCCOc1ccc(-c2nnnn2-c2cc(OC)c(OC)c(OC)c2)cc1 | 7.95 | 6.31 | 7.36 | 7.33 | 7.18 | 6.98 | 5.51 | 46% | –
6 | COc1cc(-n2nnnc2-c2ccc(C)cc2)cc(OC)c1OC | 6.59 | 5.47 | 6.48 | 6.65 | 5.75 | 6.17 | – | – | –
7 | COc1ccc(-c2nnnn2-c2cc(OC)c(OC)c(OC)c2)cc1F | 8.55 | 6.48 | 8.14 | 8.89 | 7.53 | 8.57 | 5.68 | 60% | –
8 | COc1ccc(-n2nnnc2-c2cc(OC)c(OC)c(OC)c2)cc1 | 6.02 | < 5.00 | 7.39 | 6.68 | 7.57 | 6.58 | 5.68 | 70% | –
9 | COc1ccc(-c2nnnn2-c2cc(OC)c(OC)c(OC)c2)cc1C | 8.68 | 7.42 | 8.70 | 8.39 | 7.81 | 8.25 | 5.60 | 59% | –
10 | CCCCCOc1ccc(-c2nnnn2-c2cc(OC)c(OC)c(OC)c2)cc1 | 5.19 | < 5.00 | < 5.00 | < 5.00 | < 5.00 | < 5.00 | – | – | –
11 | COc1ccc(-c2nnnn2-c2cc(OC)c(OC)c(OC)c2)cc1 | 8.59 | 6.65 | 8.54 | 8.59 | 7.41 | 8.34 | 5.60 | 54% | –
12 | CCCCOc1ccc(-c2nnnn2-c2cc(OC)c(OC)c(OC)c2)cc1 | < 5.00 | < 5.00 | < 5.00 | < 5.00 | < 5.00 | < 5.00 | – | – | –
13 | CCOc1ccc(-n2nnnc2-c2cc(OC)c(OC)c(OC)c2)cc1 | 9.52 | 8.13 | 9.15 | 9.59 | 8.55 | 8.51 | 5.70 | 71% | pIC50 (LoVo [4]): 6.93; pIC50 (LoVo [5]): 7.01; Ratio IC50 (LoVo [6]): 0.8; pIC50 (CCRF-CEM [7]): 8.42; pIC50 [8]: 9.30; Ratio IC50 (CCRF-CEM [9]): 0.1; pIC50 [10]: 8.38; Ratio IC50 (A549 [11]): 0.6; Activity (HeLa [12]): Dose-dependent effect; Activity (HeLa [13]): Active; Activity (HeLa [14]): >80%; Activity (HeLa [15]): Active; Activity (HeLa [16]): Active; Activity (HeLa [17]): Dose-dependent effect; Activity (HeLa [18]): tde; Activity (HeLa [19]): Dose-dependent effect; Activity (HeLa [20]): tde; Activity (HeLa [21]): Active; Activity (HeLa [22]): Active
14 | COc1cc(-c2nnnn2-c2cc(OC)c(OC)c(OC)c2)cc(OC)c1OC | < 5.00 | < 5.00 | < 5.00 | < 5.00 | < 5.00 | < 5.00 | – | – | –
15 | CCc1ccc(-c2nnnn2-c2cc(OC)c(OC)c(OC)c2)cc1 | 7.54 | 5.47 | 7.27 | 7.26 | 7.90 | 6.74 | 5.43 | 47% | –
16 | COc1cc(-n2nnnc2-c2cccs2)cc(OC)c1OC | < 5.00 | < 5.00 | < 5.00 | < 5.00 | < 5.00 | < 5.00 | – | – | –
17 | COc1ccc(-c2nnnn2-c2cc(OC)c(OC)c(OC)c2)cc1OC | 6.59 | 5.45 | 6.31 | 6.46 | 5.57 | 6.45 | – | – | –
